assay: Toxicity liver stage against HepG2, at 10uM; assay type: cell-based; set-up: test concentration 10 uM, cell line HepG2-A16-CD81EGFP; details: human, HepG2-A16-CD81EGFP cells; read-out: INHIBITION
In short: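 Uninfected HepG2-A16-CD81EGFP cells, 3 × 10^3 per well, 1536-well, plated on prespotted compound at 10 μM final, parasite-free screening media added to match infected plates; puromycin 10 μM positive, DMSO 0.5% negative; run in parallel with 48 h PbLuc assay at 37 °C, 5% CO2; viability by CellTiter-Glo luminescence, normalized to controls.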

SMILES	cytotoxicity at 10 µM [%]
c1cc(-c2cncnc2)cc(-c2ccn(CC3CCNC3)n2)c1 (configuration not stated)	5.54
CCn1cc(CN2CCCN(C3Cc4ccccc4C3)CC2)c(C)n1	-10.9
Cc1cccc2c1C(=O)NC1(CCOCC1)N2	-42.3
CNc1ccnc(N2C[C@@H](C)[C@](O)(C3CC3)C2)n1	-13.1
O=c1c2ccccc2nc2n1C(CSc1ccc(Cl)cc1)CN2 (configuration not stated)	9.38
c1ccc(Cc2nnc([C@H]3CCN(C4CCCCC4)C3)o2)cc1	-1.14
CC(C)C(O)C1(CNC(=O)Nc2ccc(CN3CCOC3=O)cc2)CC1 (configuration not stated)	-5.09
COCCCN(Cc1ccccn1)S(=O)(=O)N(C)C	12
Cc1ccc(NC2CCN(C(=O)Cc3csc(C)n3)CC2)nn1	-6.51
O=C1CC2(CCCCC2)C(=O)N1CC(O)COCc1ccccc1F (configuration not stated)	0.611
CC(C)c1nncn1CCNC(=O)c1c(O)cc(F)cc1F	-1.99
O=C(NCCOc1ccc2c(c1)OCO2)C1CC(=O)N(CC2CC2)C1 (configuration not stated)	-6.63
CN(Cc1cc(-c2cccnc2)no1)C(=O)[C@@H]1CSCN1C	0.66
OC1(c2ccccc2F)CCN(Cc2ccccc2N2CCCC2)CC1	13.2
CCn1cc(-c2cc(-c3ccn(C)c3)nc(N)c2C#N)cc1C#N	2.11
CN(Cc1noc(-c2ccccc2)n1)C(=O)CSc1nnc(N)s1	0.712
CC(=O)N1CCCC1(C(=O)N1CCCC1)c1cnccn1 (configuration not stated)	0.142
CC(=O)c1cccc(OCCCC(=O)NC(C#N)CC(C)C)c1 (configuration not stated)	-41.3
Cc1noc(C(C)Nc2ccc3oc(C(C)C)nc3c2)n1 (configuration not stated)	-7.84
COCC(=O)N1C[C@@H]2OCCN(Cc3c(C)noc3C)[C@@H]2C1	-0.722
CN(Cc1cccnc1)c1nc(-c2ccccn2)nc2c1CCNCC2	3.64

SMILES	cytotoxicity at 10 µM [%]
Cc1ccc2[nH]c(CNC(=O)C3CC4(CCNCC4)CN3C)nc2c1C (configuration not stated)	-9.66
N#CCCN(CC1CCOC1)Cn1ccc(-c2cccs2)n1 (configuration not stated)	10.9
Cc1nnn2c1COC(CNC(=O)c1cccn1C)C2 (configuration not stated)	6.09
COCC(=O)N1Cc2c(-c3cccc(C)c3)nc(N)nc2C1C (configuration not stated)	-0.607
CCn1c(C(=O)N2CCN(CC(C)O)CC2)cc2ccccc21 (configuration not stated)	-8.96
O=C(C1CCOCC1)N1C[C@@H]2CN(Cc3ccsc3)CCO[C@@H]2C1	-77.5
Cc1noc(C)c1CCCNC(=O)Nc1cccc([S+](C)[O-])c1 (configuration not stated)	-0.595
CSc1ncccc1C(=O)N1C[C@@H]2CC[C@H]1CN(c1ncccn1)C2	-4.03
CC(C)N1CCc2c(C(=O)N3CCOCC3)nn(C)c2C1	-105
Cc1ccc(N2CCCC(NCc3nnc(-c4ccco4)o3)C2)nn1 (configuration not stated)	-9.07
Cn1cnnc1CNC(=O)CCCOc1ccccc1Cl	3.28
CCn1cc(CN2CCC(CCC(=O)Nc3ccccc3Cl)CC2)cn1	-0.99
Cc1nnc([C@@H]2CC[C@@H]3[C@@H](CCN3CC3CCOCC3)O2)o1	7.64
Cc1ccc(S(=O)(=O)N(C)Cc2cnccn2)cc1N(C)C	12
CCc1nc(C2CCCN(C(=O)C3=NN(C(C)C)C(=O)CC3)C2)no1 (configuration not stated)	-7.28
Cn1cccc1C(=O)N1CCC2(CC1)CN(c1ccccn1)CCO2	-10.8
O=C(CC1CCc2ccccc21)N1CCC(C(=O)O)(n2ccnc2)CC1 (configuration not stated)	10.7
CC(=O)N1CC2(CCCN2Cc2ccc(Cl)cc2)Cc2ccccc21 (configuration not stated)	11.9
O=C(NCc1ccncc1)N(Cc1ccc(F)cc1F)C1CC1	3.9
Cc1noc(C)c1CN1CCC2(CC1)NC(=O)CC2c1ccncc1 (configuration not stated)	0.635
CCc1nc(CNCCn2cc(C)cn2)no1	-4.32

SMILES	cytotoxicity at 10 µM [%]
CC(C)CN1C[C@@H]2OCC(=O)N(Cc3nccn3C)[C@@H]2C1	0.174
Cc1ccc(OCCC(=O)N2CCC(c3nncn3C)CC2)c(C)c1	-6.27
CC1(C)CN(C(=O)c2ccccc2-n2cncn2)CC1(C)O (configuration not stated)	-19.3
CC(C)COC(C)C(=O)NCc1ccccc1Cn1ccnc1 (configuration not stated)	4.9
O=C(c1cncc(NCC2COc3ccccc3C2)n1)N1CCCC1 (configuration not stated)	-6.53
CCCc1noc(CCC(=O)NC(C)c2nnc3n2CCCCC3)n1 (configuration not stated)	4.05
COc1ncccc1C(=O)N1CC(c2nc(-c3ccco3)no2)C1	4.91
COC(=O)C1CCCCN1C(=O)c1cn(C/C=C/c2ccccc2)nn1 (configuration not stated)	3.98
CC(C)c1nc(C2CCCN2Cc2ccno2)no1 (configuration not stated)	-6.85
CCN(CC)c1ccc(CNC(=O)c2ccccn2)cn1	10.8
O=C(Nc1cccc2c1CCCC2)c1cccc(CN2CC[C@H](O)C2)c1	-9.32
N#Cc1cc(C#N)c(SCC(=O)Nc2ccc(F)cc2)nc1N	-0.506
CCc1ccc(S(=O)(=O)Nc2cc(C(=O)O)ccc2F)s1	-8.27
CCOc1ccc(Cl)c(C(=O)N2CCCC(c3cc(C)[nH]n3)C2)n1 (configuration not stated)	8.83
Cc1cccc(C)c1NC(=O)c1cc(S(N)(=O)=O)c(C)o1	-4.27
CCOc1cccc(CN(Cc2cnn(C)c2)CC(C)C)c1O	-7
Cc1c(C(C)NC2CCN(C(C)C)CC2)cnn1-c1ccc(F)cc1F (configuration not stated)	-6.58
O=C1NCCCC[C@@H]1Nc1ccc(-c2nc(C3CC3)no2)cn1	2.87
COc1ccc2[nH]cc(C(=O)CNc3nccs3)c2c1	4.32
O=C(COc1ccccc1F)N1CCCCC1c1ccn2ccnc2n1 (configuration not stated)	-8.52
CN1CC(=O)N(c2cccnc2)Cc2c(NC3CC3)ncnc21	5.28

SMILES	cytotoxicity at 10 µM [%]
CCCC(C)C(=O)NCc1cn2cc(Br)ccc2n1 (configuration not stated)	-6.6
COc1cccc(S(=O)(=O)CCN2CCN(CCO)CC2)c1	0.878
CS(=O)(=O)NC1(CCc2ccc(NC(=O)C3CC3)nc2)CCCCC1	6.56
COCCN1CCC2(COCc3c(C)nc(N4CCOCC4)nc32)C1 (configuration not stated)	-130
O=C(N1CCCC1)N1CCc2onc(COc3cccnc3)c2C1	-75.6
Cc1ccccc1CN1CCNC(=O)C1CC(=O)NCC1CCCCC1 (configuration not stated)	-8.77
Cc1ccc(C(=O)N2CCN(Cc3cccs3)CC2)n1C	-5.37
CN(Cc1n[nH]c(=O)n1CCc1ccccc1F)S(C)(=O)=O	-1.78
COc1ccnc(N2CCN(C(=O)c3csc(C4CC4)n3)CC2)n1	4.85
CCC(C(=O)NC1CCCC1)n1ccc2ncccc2c1=O (configuration not stated)	4.2
Cc1ccc(-n2c(O)cc(C)c(C#N)c2=O)c(C)c1	7.75
COCCNc1ccc(CC2CCCN(C3CCCC3)C2)nn1 (configuration not stated)	3.07
O=C(c1ccc(Cl)o1)N1CCCN(Cc2cscn2)CC1	-1.08
Cc1cc(NC(=O)CCn2cncn2)no1	2.89
Cc1ccc(C)c(CN2CCCn3nc(CNS(C)(=O)=O)cc3C2)c1	-4.64
CC(C)(C)c1nnc(CNc2cc(F)ccc2OCC2CCCO2)o1 (configuration not stated)	3.06
CC(=O)N1CCC(Cc2cnc(-c3c(C)n[nH]c3C)cn2)CC1	-21.7
O=C(C1CCOCC1)N1CC[C@H]2C[C@@H](c3ccncn3)O[C@@H]2C1	-0.748
Cc1cnn(C2CCCN(C(=O)CCc3ccncc3)C2)c1 (configuration not stated)	-10.7

From ChEMBL document CHEMBL4513216, “Probing the Open Global Health Chemical Diversity Library for Multistage-Active Starting Points for Next-Generation Antimalarials” (ACS Infect Dis, 2020)
